Experimental data taken from ChEMBL document CHEMBL1127667, “Synthesis of benzo-fused benzodiazepines employed as probes of the agonist pharmacophore of benzodiazepine receptors” (J Med Chem, 1994).

Columns and labels:
[1] = target: GABA-A receptor; anion channel; assay: In vitro inhibitory concentration of compound against benzodiazepine receptor from rat cerebral cortex using [3H]- flunitrazepam was evaluated; assay type: tissue-based
Procedure, shortened: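 Rat cerebral cortex membranes prepared in 50 mM Tris-citrate, pH 7.4, washed three times. About 0.1 mg protein incubated with [3H]flunitrazepam (~1 nM final) and NaCl at 0-4 °C for 60 min. Bound ligand collected by GF/B filtration. IC50 taken from at least six inhibitor concentrations. Mean ± SEM of at least three determinations.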

[2] = target: T1, GABA-A receptor; anion channel (Mus musculus) (UniProt Q8BHJ7+P26048+Q8QZW7+P50571+Q9R0Y8+P22723+A2AMW3+P62812+Q9JLF1+P26049+P22933+Q9D6F4+P63080+P27681+P16305); assay: In vivo activity of compound was evaluated against benzodiazepine receptor in mice; assay type: functional, organism-based
Procedure, shortened: (§1)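 Adult male NIH/Swiss mice, groups of three to eight, given graded ip doses in diluted Emulphor/saline (1:9). Muscle relaxation tested on a wire at 12 min. PTZ given at 15 min: 80 mg/kg to test anticonvulsant action, 40 mg/kg to test proconvulsant action.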

[3] = target: T1, GABA-A receptor; anion channel (Mus musculus); assay: In vivo activity against GABA-A benzodiazepine receptor in mice; assay type: functional, organism-based; parameters: unit not given here; procedure, shortened: as §1
[4] = species: Mus musculus; assay: Compound was tested for myorelaxant effect in mice; assay type: functional
Procedure, shortened: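 Male NIH/Swiss mice, 25-30 g, groups of three to eight, dosed ip with graded amounts in diluted Emulphor/saline (1:9) or vehicle. At 12 min, mice were hung by the forepaws on a 1.5-mm wire 60 cm above the bench. Three falls within 1 min counted as muscle relaxation. ED50 derived from the dose-response.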

[5] = species: Mus musculus; assay: Compound was tested for anticonvulsant effect in mice; assay type: functional
Procedure, shortened: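 Male NIH/Swiss mice, 25-30 g, groups of three to eight, given graded ip doses in diluted Emulphor/saline (1:9) or vehicle. PTZ 80 mg/kg injected 15 min after dosing. Protection from PTZ-induced convulsions scored. ED50 derived from the dose-response.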

## CN1C(=O)CN=C(c2ccccc2)c2cc(Cl)c(Cl)cc21
[1]
  IC50: 40 nM
[2]
  Activity: Weak activity

## Cc1cc([N+](=O)[O-])cc2c1NC(=O)CN=C2c1ccccc1
[3]
  Activity: 8.12

## O=C1CN=C(c2ccccc2)c2c(Cl)cccc2N1
[1]
  IC50: 320 nM
[2]
  Activity: 0

## C=Cc1ccc2c(c1)C(c1ccccc1)=NCC(=O)N2
[1]
  IC50: 24 nM
[2]
  Activity: Weak activity

## CN1C(=O)CN=C(c2ccccc2F)c2cc3ccccc3cc21
[1]
  IC50: 55 nM
[4]
  ED50: 15 mg/kg
[5]
  ED50: 15 mg/kg

## O=C1CN=C(c2ccccc2)c2cc(-c3ccccc3)ccc2N1
[3]
  Activity: 781

## O=C1CN=C(c2ccccc2F)c2cc3ccccc3cc2N1
[1]
  IC50: > 1000 nM

## Cc1cc(C)c2c(c1)C(c1ccccc1)=NCC(=O)N2
[3]
  Activity: 792

## O=C1CN=C(c2ccccc2F)c2cc(Cl)c(Cl)cc2N1
[1]
  IC50: 3.6 nM

## CN1C(=O)CN=C(c2ccccc2)c2c1ccc1ccccc21
[1]
  IC50: > 1000 nM

## CN1C(=O)CN=C(c2ccccc2F)c2ccc3ccccc3c21
[1]
  IC50: 260 nM

## O=C1CN=C(c2ccccc2)c2c(ccc3ccccc23)N1
[1]
  IC50: > 1000 nM

## CN1C(=O)CN=C(c2ccccc2F)c2c(Cl)cccc21
[1]
  IC50: 150 nM
[2]
  Activity: 0

## Cc1cc2c(cc1Cl)NC(=O)CN=C2c1ccccc1F
[1]
  IC50: 14 nM
[2]
  Activity: 0

## O=C1CN=C(c2ccccc2)c2cc(Cl)cc(Cl)c2N1
[3]
  Activity: 8

## CN1C(=O)CN=C(c2ccccc2F)c2c1ccc1ccccc21
[1]
  IC50: > 1000 nM

## O=C1CN=C(c2ccccc2)c2cc3ccccc3cc2N1
[1]
  IC50: 400 nM

## O=C1CN=C(c2ccccc2F)c2c(ccc3ccccc23)N1
[1]
  IC50: > 1000 nM

## O=C1CN=C(c2ccccc2)c2ccc3ccccc3c2N1
[1]
  IC50: > 1000 nM

## CCOC(=O)c1ncc2[nH]c3ccc(OCc4ccccc4)cc3c2c1COC
[1]
  IC50: 5 nM

## Cc1cc2c(cc1C)C(c1ccccc1)=NCC(=O)N2
[3]
  Activity: 132

## CN1C(=O)CN=C(c2ccccc2)c2cc(Cl)ccc21
[2]
  Activity: 1.39

## O=C1CN=C(c2ccccc2F)c2ccc3ccccc3c2N1
[1]
  IC50: 120 nM

## CN1C(=O)CN=C(c2ccccc2)c2ccc3ccccc3c21
[1]
  IC50: > 1000 nM

## CN1C(=O)CN=C(c2ccccc2)c2cc3ccccc3cc21
[1]
  IC50: > 1000 nM
